Screening results as filed in PubChem BioAssay.
MT1-MMP act inh: blocks activation of human MT1-MMP; P50281; HT1080 RFP-PRO-GFP cells, GFP/RFP ratio fluorescence, overnight; percent of plate control window, DMSO zero; GFP/RFP ratio change, % at 20 µM; 0.061% of 360,000 active; AID 651647;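 active means GFP/RFP ratio change of at least 30% with cell ATP level not reduced by more than half and red fluorescence within 50% of control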
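Assay system – RFP-PRO-GFP reporter HT1080 cells · Compound dosing – single dose of 20 µM compound, 1% DMSO final · Incubation – overnight compound exposure at 37 °C · Measure – GFP/RFP fluorescence ratio · Benchmarks – DMSO wells and RFP-L50D-GFP cells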
MPTP inh: permeability transition pore inhibition | isolated mouse mitochondria, Ca2+ swelling absorbance, 30 min | inhibition, % at 10 µM | 1.4% of 360,000 active | AID 602449;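 active means inhibition of 50% or more, scaled per plate between neutral and stimulator controls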;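 further: 0% = DMSO wells given calcium and 100% = 1 mM EGTA wells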
ADAM10 inh: ADAM10 inhibition, QFRET primary screen; O14672; recombinant ADAM10, EDANS/DABCYL FRET peptide cleavage, 3 h; inhibition, % at 7 µM; 0.62% of 370,000 active; AID 720582;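 active means inhibition above a per-campaign cutoff equal to the mean of compounds falling between control-based bounds plus 3 SD, cut at about 20% in these data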;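 further: 0% = DMSO wells while the 100% control is not disclosed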
SKN-1 inh: inhibitors of C. elegans SKN-1; 0.49% of 360,000 active; C. elegans VP596 Pgst-4::GFP/RFP ratio, acrylamide-induced, 24 h; inhibition, % at 21.8 µM; AID 624304;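 active means interference check ratio from 0.5 to 1.5 plus GFP to RFP signal ratio inhibition reaching or exceeding a fixed threshold, cut at about 30% in these data, passing the limit was not always enough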
GRIN3A LBD mod: modulators (binders) of human NR3A ligand-binding domain | NR3A LBD differential scanning fluorimetry, Tm shift; 0% = protein alone, 100% = glycine-bound protein | Tm shift relative to glycine control, % at 25 µM | 2.5% of 340,000 active | AID 1259313;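 active means melting temperature shift of at least 10% of the positive control shift, at one fixed dose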
ADAM17 inh: inhibitors of human ADAM17; 0.83% of 370,000 active; inhibition, % at 6.95 µM; recombinant ADAM17, EDANS/DABCYL FRET peptide cleavage; P78536;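 active means inhibition above the mean of compounds lying between control limits plus 3 SD, set per campaign, cut at about 8.5% in these data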;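 further: 0% = DMSO-only wells as the low control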
Target sequence (P78536 215-824 limits assumed): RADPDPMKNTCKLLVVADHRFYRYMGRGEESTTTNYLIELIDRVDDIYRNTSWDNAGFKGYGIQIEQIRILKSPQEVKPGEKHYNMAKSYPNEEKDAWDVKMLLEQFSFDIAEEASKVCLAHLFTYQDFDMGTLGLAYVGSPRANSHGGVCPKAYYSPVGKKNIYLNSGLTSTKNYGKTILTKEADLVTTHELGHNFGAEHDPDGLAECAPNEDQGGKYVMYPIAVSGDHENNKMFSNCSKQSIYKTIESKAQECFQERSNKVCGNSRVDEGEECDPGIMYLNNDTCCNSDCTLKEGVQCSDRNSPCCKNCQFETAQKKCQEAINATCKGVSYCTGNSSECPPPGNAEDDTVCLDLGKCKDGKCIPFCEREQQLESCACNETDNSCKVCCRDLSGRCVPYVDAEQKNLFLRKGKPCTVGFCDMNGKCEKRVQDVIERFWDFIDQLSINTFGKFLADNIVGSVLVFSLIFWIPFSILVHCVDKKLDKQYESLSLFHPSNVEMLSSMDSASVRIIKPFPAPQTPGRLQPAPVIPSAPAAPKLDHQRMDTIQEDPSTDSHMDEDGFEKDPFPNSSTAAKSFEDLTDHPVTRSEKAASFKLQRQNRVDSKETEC
The depositor's hits bear a star; i = inactive; x = not tested or not shown. In the library only some 4.7% were active in any assay of this set; here they are far more common.

SMILES	MT1-MMP act inh	MPTP inh	ADAM10 inh	SKN-1 inh	GRIN3A LBD mod	ADAM17 inh
O=C1NC(=O)N(c2ccccc2F)C(=O)/C1=C/c1ccc(Sc2nc3ccccc3[nH]2)o1	9	38	0	92	102*	-1
CC(=O)c1ccc2c(c1)C1C(Cl)C(Sc3ccccc3[N+](=O)[O-])CC1C(C(=O)O)N2 (configuration not stated)	45*	-1	6	-1	8	2
CCCCCn1c(N)c(C(=O)NCc2cccs2)c2nc3ccccc3nc21	x	x	-76	x	10	-28
Cc1nnc2ccc(N3CCN(C)CC3)nn12	2	-4	-16	-5	-1	-5
Fc1cccc(F)c1-c1nc(-c2ccc(Cl)cc2)no1	-1	1	-15	57*	2	-6
Cc1cc(C)cc(N2C(=O)NC(=O)/C(=C\c3cccn3-c3ccc(Cl)cc3)C2=O)c1	-5	4	2	-5	2	-2
O=C1NC(=O)N(CCc2ccc(F)cc2)C(=O)/C1=C/c1cccs1	-4	-2	-13	15	-1	-10
COc1ccc2c(c1OC)C(=O)O[C@@H]2[C@H]1c2cc3c(cc2CCN1C)OCO3	-1	-2	-18	-5	1	-5
O=c1[nH]c(Cl)ccc1CN1CCOCC1	3	0	-5	-2	1	-2
O=C(COc1ccccc1)Nc1ccc(Cl)cc1C(=O)c1ccccc1	-3	0	-6	-3	8	0
C[CH2][Hg][S]c1ccccc1C(=O)O	9	2	-12	38*	-1	-4
COc1cc(/C=C2/C(=O)NC(=O)N(c3ccccc3)C2=O)ccc1O	5	0	-5	3	-14	3
COc1cccc(N2CCN(Cc3cccc(Cl)c3)CC2)c1	-2	0	x	10	13*	x
CN(C)C(=O)Oc1cccc(-c2cn3cc(Cl)ccc3n2)c1	-1	-1	-71	14	-11	-20
O=C(O)c1cc[c]([Hg][Cl])cc1	-2	16	x	45*	1	x
CCCCCn1c(N)c(C(=O)NCCN2CCOCC2)c2nc3ccccc3nc21	-13	0	i	34*	-8	-357
CCCCn1c(N)c(C(=O)OCCOC)c2nc3ccccc3nc21	-14	1	i	5	0	-289
COC(=O)C(O)(c1ccc(NC(=S)NC(=O)c2ccc(Cl)cc2Cl)cc1)C(F)(F)F (configuration not stated)	-6	6	16	3	3	7
CC1CC(OP(O)(=S)c2ccc(N(C)C)cc2NC(=O)c2cccs2)CC(C)(C)C1 (configuration not stated)	-5	-1	-5	0	-10	0
CCCCCCn1c(N)c(C(=O)NCCN2CCOCC2)c2nc3ccccc3nc21	-6	1	i	12	-4	-269
O=C1NC(=S)NC(=O)C1Cc1ccccc1	-1	0	-2	-1	13*	2
CCOC(=O)c1c(NC(=O)c2c(N)n(CCCOC)c3nc4ccccc4nc23)sc2c1CCCC2	-6	2	-12	8	24*	-8
CCOC(=O)[C@]12Cc3cc(OC)ccc3[C@H]1N(Cc1ccccc1)C(=O)c1cc(F)c(F)cc12	-13	1	3	2	13*	0
COc1ccc(N2C(=O)/C(=C/C=C/c3ccccc3[N+](=O)[O-])C(=O)NC2=S)cc1	x	x	5	x	100*	2
O=c1[nH]c(=O)n(-c2ccccc2Cl)c(O)c1C=NCCN1CCCCC1	4	1	-7	-1	401*	-3
SMILES	MT1-MMP act inh	MPTP inh	ADAM10 inh	SKN-1 inh	GRIN3A LBD mod	ADAM17 inh
COc1ccccc1OCCCn1cc(C(=O)C2CC2)c2ccccc21	-6	2	6	-4	-1	0
Nc1c(C(=O)NCCCc2ccccc2)c2nc3ccccc3nc2n1Cc1cccs1	-11	6	-55	-2	22*	-19
C[N+](C)(C)CCOC(=O)CBr	2	-3	-6	-9	1	-8
C=CCCC1(C(C)C)C(=O)NC(=S)NC1=O	-1	1	-9	7	1	-3
O=C(COc1ccc(Cl)cc1)N1CCN(C2CCCC2)CC1	3	-2	-4	11	1	4
O=c1[nH]c(=O)n(-c2ccccc2)c(O)c1/C=C1/C(c2ccccc2)=Nc2ccccc21	-4	1	1	36*	-11	-2
O=C1NC(=O)N(Cc2ccc(F)cc2)C(=O)/C1=C\c1ccc(N2CCCC2)cc1	20	13	-11	39*	3	-4
O=[N+]([O-])c1ccc(N2CCCC2)c2ccncc12	26	1	4	35*	-4	7
CC(=O)OC1C(=O)OCC23CCC4(C)OC4C2OC2CC(OC(=O)C=CC=CC(=O)OCCC1C)C3(C)C21CO1 (configuration not stated)	-35	-2	-4	42*	2	-5
O=c1[nH]c(=S)n(-c2ccccc2)c(O)c1/C=N/N1CCCCC1c1cccnc1 (configuration not stated)	-6	2	3	41*	-1	-3
CN(C)C(=O)Oc1ccc(-c2cn3cc(Cl)ccc3n2)cc1	3	0	-109	-4	13*	-37
CCCCn1c(NS(=O)(=O)c2ccc(C)cc2)c(C(=O)OCC)c2nc3ccccc3nc21	-6	15	-365	-9	13*	-102
O=P(NS(=O)(=O)c1ccc(Br)cc1)(Oc1ccccc1)Oc1ccccc1	-4	2	0	-11	-36	-1
CCN(CC)c1ccc(C=C2C(=O)N(C)C(=S)N(C)C2=O)o1	-107	1	3	38*	-1	3
CN(C)c1ccc(/C=C2/C(=O)NC(=O)N(Cc3ccco3)C2=O)cc1	-22	8	-7	11	2	-2
COc1ccc(C2SCC(=O)Nc3c2c(C)nn3-c2ccccc2)cc1 (configuration not stated)	-4	3	-3	28	11*	-1
CCSC(=O)N1CCCCCC1	-2	-2	3	-5	-1	-2
ClCCN(CCCl)c1ccc(C=Cc2ccncn2)cc1	-84	0	-26	54*	4	-2
CCOC(=O)[C@]12Cc3cc(C)ccc3[C@H]1N(Cc1ccccc1)C(=O)c1ccccc12	-6	-1	17	5	12*	7
CC(OC(=O)c1cn(C)c2ccccc12)C(=O)N1CCCC1 (configuration not stated)	3	-1	-8	3	1	-2
S=C1NC2(CCCCC2)NC12CCCCC2	1	-1	3	8	16*	0
